# Columns and labels:
# Blood [1] = assay: Drug uptake in blood of Swiss Webster systemic infected mouse model infected with methicillin-resistant Staphylococcus aureus BAA1762 at 3.7 MBq, iv after 60 mins; type: ADME, organism-based; conditions: in vivo, 1 h
# In short: (§1)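 Neutropenic mice (ip cyclophosphamide) infected ip with 2×10^7 MRSA cells. [11C]-label given into the lateral tail vein in ethanol/saline (1/3) under isoflurane, then mice recovered and moved freely. Killed by cervical dislocation; blood taken by cardiac puncture, organs excised, weighed and well-counted. Reported as %ID/g, mean ± SD, n=3.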
# Lung [2] = assay: Drug uptake in lung of Swiss Webster systemic infected mouse model infected with methicillin-resistant Staphylococcus aureus BAA1762 at 3.7 MBq, iv after 60 mins; type: ADME, organism-based; conditions: in vivo, 1 h; in short: as §1
# Blood [3] = assay: Drug uptake in blood of Swiss Webster thigh infected mouse model infected with methicillin-resistant Staphylococcus aureus BAA1762 at 3.7 MBq, iv after 45 mins; type: ADME, organism-based; conditions: in vivo, 0.75 h
# In short: (§2)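 Neutropenic mice (ip cyclophosphamide) given 5×10^5 MRSA cells into the left thigh muscle. [11C]-label given into the lateral tail vein in ethanol/saline (1/3) under isoflurane, then mice recovered and moved freely. Killed by cervical dislocation; muscle from both thighs and blood collected, weighed and well-counted. Reported as %ID/g, mean ± SD, n=3.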
# Kidney [4] = assay: Drug uptake in kidney of healthy Swiss Webster mouse at 3.7 MBq, iv after 40 mins; type: ADME, organism-based; conditions: in vivo
# In short: as §1, with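 “Uninfected control mice.” for “Neutropenic mice (ip cyclophosphamide) infected ip with 2×10^7 MRSA cells.”, “spleen, lung, liver and kidney” for “organs”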
# Spleen [5] = assay: Drug uptake in spleen of Swiss Webster systemic infected mouse model infected with methicillin-resistant Staphylococcus aureus BAA1762 at 3.7 MBq, iv after 40 mins; type: ADME, organism-based; conditions: in vivo; in short: as §1
# Spleen [6] = assay: Drug uptake in spleen of healthy Swiss Webster mouse at 3.7 MBq, iv after 20 mins; type: ADME, organism-based; conditions: in vivo
# In short: as §1, with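 “Uninfected control mice.” for “Neutropenic mice (ip cyclophosphamide) infected ip with 2×10^7 MRSA cells.”, “spleen, lung, liver and kidney” for “organs”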
# Liver [7] = assay: Drug uptake in liver of Swiss Webster systemic infected mouse model infected with methicillin-resistant Staphylococcus aureus BAA1762 at 3.7 MBq, iv after 20 mins; type: ADME, organism-based; conditions: in vivo; in short: as §1
# Blood [8] = assay: Drug uptake in blood of healthy Swiss Webster mouse at 3.7 MBq, iv after 20 mins; type: ADME, organism-based; conditions: in vivo
# In short: as §1, with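 “Uninfected control mice.” for “Neutropenic mice (ip cyclophosphamide) infected ip with 2×10^7 MRSA cells.”, “spleen, lung, liver and kidney” for “organs”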
# Blood [9] = assay: Drug uptake in blood of Swiss Webster thigh infected mouse model infected with methicillin-resistant Staphylococcus aureus BAA1762 at 3.7 MBq, iv after 15 mins; type: ADME, organism-based; conditions: in vivo, 0.25 h; in short: as §2
# Liver [10] = assay: Drug uptake in liver of healthy Swiss Webster mouse at 3.7 MBq, iv after 40 mins; type: ADME, organism-based; conditions: in vivo
# In short: as §1, with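 “Uninfected control mice.” for “Neutropenic mice (ip cyclophosphamide) infected ip with 2×10^7 MRSA cells.”, “spleen, lung, liver and kidney” for “organs”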
# [11] = Drug uptake in healthy thigh of Swiss Webster thigh infected mouse model infected with methicillin-resistant Staphylococcus aureus BAA1762 at 3.7 MBq, iv after 60 mins; type: ADME, organism-based, Thigh muscle; conditions: in vivo, 1 h; in short: as §2
# Lung [12] = assay: Drug uptake in lung of healthy Swiss Webster mouse at 3.7 MBq, iv after 60 mins; type: ADME, organism-based; conditions: in vivo, 1 h
# In short: as §1, with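 “Uninfected control mice.” for “Neutropenic mice (ip cyclophosphamide) infected ip with 2×10^7 MRSA cells.”, “spleen, lung, liver and kidney” for “organs”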
# Lung [13] = assay: Drug uptake in lung of healthy Swiss Webster mouse at 3.7 MBq, iv after 20 mins; type: ADME, organism-based; conditions: in vivo
# In short: as §1, with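 “Uninfected control mice.” for “Neutropenic mice (ip cyclophosphamide) infected ip with 2×10^7 MRSA cells.”, “spleen, lung, liver and kidney” for “organs”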
# Kidney [14] = assay: Drug uptake in kidney of Swiss Webster systemic infected mouse model infected with methicillin-resistant Staphylococcus aureus BAA1762 at 3.7 MBq, iv after 40 mins; type: ADME, organism-based; conditions: in vivo; in short: as §1
# [15] = Drug uptake in infected thigh of Swiss Webster thigh infected mouse model infected with methicillin-resistant Staphylococcus aureus BAA1762 at 3.7 MBq, iv after 30 mins; type: ADME, organism-based, Thigh muscle; conditions: in vivo, 0.5 h; in short: as §2
# Blood [16] = assay: Drug uptake in blood of Swiss Webster thigh infected mouse model infected with methicillin-resistant Staphylococcus aureus BAA1762 at 3.7 MBq, iv after 60 mins; type: ADME, organism-based; conditions: in vivo, 1 h; in short: as §2
# Kidney [17] = assay: Drug uptake in kidney of Swiss Webster systemic infected mouse model infected with methicillin-resistant Staphylococcus aureus BAA1762 at 3.7 MBq, iv after 20 mins; type: ADME, organism-based; conditions: in vivo; in short: as §1
# Kidney [18] = assay: Drug uptake in kidney of healthy Swiss Webster mouse at 3.7 MBq, iv after 60 mins; type: ADME, organism-based; conditions: in vivo, 1 h
# In short: as §1, with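 “Uninfected control mice.” for “Neutropenic mice (ip cyclophosphamide) infected ip with 2×10^7 MRSA cells.”, “spleen, lung, liver and kidney” for “organs”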
# [19] = Drug uptake in healthy thigh of Swiss Webster thigh infected mouse model infected with methicillin-resistant Staphylococcus aureus BAA1762 at 3.7 MBq, iv after 15 mins; type: ADME, organism-based, Thigh muscle; conditions: in vivo, 0.25 h; in short: as §2
# Liver [20] = assay: Drug uptake in liver of healthy Swiss Webster mouse at 3.7 MBq, iv after 20 mins; type: ADME, organism-based; conditions: in vivo
# In short: as §1, with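 “Uninfected control mice.” for “Neutropenic mice (ip cyclophosphamide) infected ip with 2×10^7 MRSA cells.”, “spleen, lung, liver and kidney” for “organs”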
# Lung [21] = assay: Drug uptake in lung of healthy Swiss Webster mouse at 3.7 MBq, iv after 40 mins; type: ADME, organism-based; conditions: in vivo
# In short: as §1, with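 “Uninfected control mice.” for “Neutropenic mice (ip cyclophosphamide) infected ip with 2×10^7 MRSA cells.”, “spleen, lung, liver and kidney” for “organs”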
# Blood [22] = assay: Drug uptake in blood of healthy Swiss Webster mouse at 3.7 MBq, iv after 60 mins; type: ADME, organism-based; conditions: in vivo, 1 h
# In short: as §1, with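 “Uninfected control mice.” for “Neutropenic mice (ip cyclophosphamide) infected ip with 2×10^7 MRSA cells.”, “spleen, lung, liver and kidney” for “organs”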
# Kidney [23] = assay: Drug uptake in kidney of Swiss Webster systemic infected mouse model infected with methicillin-resistant Staphylococcus aureus BAA1762 at 3.7 MBq, iv after 60 mins; type: ADME, organism-based; conditions: in vivo, 1 h; in short: as §1
# [24] = Drug uptake in healthy thigh of Swiss Webster thigh infected mouse model infected with methicillin-resistant Staphylococcus aureus BAA1762 at 3.7 MBq, iv after 30 mins; type: ADME, organism-based, Thigh muscle; conditions: in vivo, 0.5 h; in short: as §2
# Kidney [25] = assay: Drug uptake in kidney of healthy Swiss Webster mouse at 3.7 MBq, iv after 20 mins; type: ADME, organism-based; conditions: in vivo
# In short: as §1, with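 “Uninfected control mice.” for “Neutropenic mice (ip cyclophosphamide) infected ip with 2×10^7 MRSA cells.”, “spleen, lung, liver and kidney” for “organs”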
# Spleen [26] = assay: Drug uptake in spleen of Swiss Webster systemic infected mouse model infected with methicillin-resistant Staphylococcus aureus BAA1762 at 3.7 MBq, iv after 20 mins; type: ADME, organism-based; conditions: in vivo; in short: as §1
# Liver [27] = assay: Drug uptake in liver of healthy Swiss Webster mouse at 3.7 MBq, iv after 60 mins; type: ADME, organism-based; conditions: in vivo, 1 h
# In short: as §1, with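 “Uninfected control mice.” for “Neutropenic mice (ip cyclophosphamide) infected ip with 2×10^7 MRSA cells.”, “spleen, lung, liver and kidney” for “organs”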
# Lung [28] = assay: Drug uptake in lung of Swiss Webster systemic infected mouse model infected with methicillin-resistant Staphylococcus aureus BAA1762 at 3.7 MBq, iv after 20 mins; type: ADME, organism-based; conditions: in vivo; in short: as §1
# Liver [29] = assay: Drug uptake in liver of Swiss Webster systemic infected mouse model infected with methicillin-resistant Staphylococcus aureus BAA1762 at 3.7 MBq, iv after 40 mins; type: ADME, organism-based; conditions: in vivo; in short: as §1
# Blood [30] = assay: Drug uptake in blood of Swiss Webster systemic infected mouse model infected with methicillin-resistant Staphylococcus aureus BAA1762 at 3.7 MBq, iv after 40 mins; type: ADME, organism-based; conditions: in vivo; in short: as §1
# [31] = Drug uptake in infected thigh of Swiss Webster thigh infected mouse model infected with methicillin-resistant Staphylococcus aureus BAA1762 at 3.7 MBq, iv after 60 mins; type: ADME, organism-based, Thigh muscle; conditions: in vivo, 1 h; in short: as §2
# [32] = Drug uptake in healthy thigh of Swiss Webster thigh infected mouse model infected with methicillin-resistant Staphylococcus aureus BAA1762 at 3.7 MBq, iv after 45 mins; type: ADME, organism-based, Thigh muscle; conditions: in vivo, 0.75 h; in short: as §2
# Blood [33] = assay: Drug uptake in blood of Swiss Webster systemic infected mouse model infected with methicillin-resistant Staphylococcus aureus BAA1762 at 3.7 MBq, iv after 20 mins; type: ADME, organism-based; conditions: in vivo; in short: as §1
# Spleen [34] = assay: Drug uptake in spleen of Swiss Webster systemic infected mouse model infected with methicillin-resistant Staphylococcus aureus BAA1762 at 3.7 MBq, iv after 60 mins; type: ADME, organism-based; conditions: in vivo, 1 h; in short: as §1
# [35] = Drug uptake in infected thigh of Swiss Webster thigh infected mouse model infected with methicillin-resistant Staphylococcus aureus BAA1762 at 3.7 MBq, iv after 45 mins; type: ADME, organism-based, Thigh muscle; conditions: in vivo, 0.75 h; in short: as §2
# Blood [36] = assay: Drug uptake in blood of healthy Swiss Webster mouse at 3.7 MBq, iv after 40 mins; type: ADME, organism-based; conditions: in vivo
# In short: as §1, with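 “Uninfected control mice.” for “Neutropenic mice (ip cyclophosphamide) infected ip with 2×10^7 MRSA cells.”, “spleen, lung, liver and kidney” for “organs”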
# Lung [37] = assay: Drug uptake in lung of Swiss Webster systemic infected mouse model infected with methicillin-resistant Staphylococcus aureus BAA1762 at 3.7 MBq, iv after 40 mins; type: ADME, organism-based; conditions: in vivo; in short: as §1
# [38] = Drug uptake in infected thigh of Swiss Webster thigh infected mouse model infected with methicillin-resistant Staphylococcus aureus BAA1762 at 3.7 MBq, iv after 15 mins; type: ADME, organism-based, Thigh muscle; conditions: in vivo, 0.25 h; in short: as §2
# Spleen [39] = assay: Drug uptake in spleen of healthy Swiss Webster mouse at 3.7 MBq, iv after 60 mins; type: ADME, organism-based; conditions: in vivo, 1 h
# In short: as §1, with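 “Uninfected control mice.” for “Neutropenic mice (ip cyclophosphamide) infected ip with 2×10^7 MRSA cells.”, “spleen, lung, liver and kidney” for “organs”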
# Blood [40] = assay: Drug uptake in blood of Swiss Webster thigh infected mouse model infected with methicillin-resistant Staphylococcus aureus BAA1762 at 3.7 MBq, iv after 30 mins; type: ADME, organism-based; conditions: in vivo, 0.5 h; in short: as §2
# Liver [41] = assay: Drug uptake in liver of Swiss Webster systemic infected mouse model infected with methicillin-resistant Staphylococcus aureus BAA1762 at 3.7 MBq, iv after 60 mins; type: ADME, organism-based; conditions: in vivo, 1 h; in short: as §1
# Spleen [42] = assay: Drug uptake in spleen of healthy Swiss Webster mouse at 3.7 MBq, iv after 40 mins; type: ADME, organism-based; conditions: in vivo
# In short: as §1, with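 “Uninfected control mice.” for “Neutropenic mice (ip cyclophosphamide) infected ip with 2×10^7 MRSA cells.”, “spleen, lung, liver and kidney” for “organs”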
smiles,measurement,setting,value
CCCCCCc1ccc(Oc2ccccc2[11C]#N)c(O)c1,Drug uptake,Blood [1],0.44 %ID/cc
same,Drug uptake,Lung [2],2.01 %ID/cc
same,Drug uptake,Blood [3],0.28 %ID/cc
same,Drug uptake,Kidney [4],1.41 %ID/cc
same,Drug uptake,Spleen [5],0.3 %ID/cc
same,Drug uptake,Spleen [6],0.67 %ID/cc
same,Drug uptake,Liver [7],11.18 %ID/cc
same,Drug uptake,Blood [8],0.64 %ID/cc
same,Drug uptake,Blood [9],0.72 %ID/cc
same,Drug uptake,Liver [10],9.69 %ID/cc
same,Drug uptake,[11],0.33 %ID/cc
same,Drug uptake,Lung [12],1.32 %ID/cc
same,Drug uptake,Lung [13],3.19 %ID/cc
same,Drug uptake,Kidney [14],1.15 %ID/cc
same,Drug uptake,[15],0.54 %ID/cc
same,Drug uptake,Blood [16],0.26 %ID/cc
same,Drug uptake,Kidney [17],2.41 %ID/cc
same,Drug uptake,Kidney [18],0.93 %ID/cc
same,Drug uptake,[19],0.98 %ID/cc
same,Drug uptake,Liver [20],11.79 %ID/cc
same,Drug uptake,Lung [21],1.75 %ID/cc
same,Drug uptake,Blood [22],0.34 %ID/cc
same,Drug uptake,Kidney [23],1.13 %ID/cc
same,Drug uptake,[24],0.63 %ID/cc
same,Drug uptake,Kidney [25],2.22 %ID/cc
same,Drug uptake,Spleen [26],0.71 %ID/cc
same,Drug uptake,Liver [27],6.91 %ID/cc
same,Drug uptake,Lung [28],3.28 %ID/cc
same,Drug uptake,Liver [29],5.25 %ID/cc
same,Drug uptake,Blood [30],0.38 %ID/cc
same,Drug uptake,[31],0.34 %ID/cc
same,Drug uptake,[32],0.42 %ID/cc
same,Drug uptake,Blood [33],0.67 %ID/cc
same,Drug uptake,Spleen [34],0.31 %ID/cc
same,Drug uptake,[35],0.38 %ID/cc
same,Drug uptake,Blood [36],0.41 %ID/cc
same,Drug uptake,Lung [37],1.78 %ID/cc
same,Drug uptake,[38],0.89 %ID/cc
same,Drug uptake,Spleen [39],0.19 %ID/cc
same,Drug uptake,Blood [40],0.42 %ID/cc
same,Drug uptake,Liver [41],7.31 %ID/cc
same,Drug uptake,Spleen [42],0.37 %ID/cc

# Reference: ChEMBL document CHEMBL3352599, “Radiosynthesis and biological evaluation of a novel enoyl-ACP reductase inhibitor for Staphylococcus aureus” (Eur J Med Chem, 2014)
